The values below come from publication PMC2695835 (Bioorganic & medicinal chemistry, 2009).

“And” between values parts separate entries of the source, which are not always exact repeats. Equal entries are not always repeated.

This assay has as its target T1, GVIA iPLA2 (Homo sapiens, UniProt O60733).
T1 sequence (O60733 1-806): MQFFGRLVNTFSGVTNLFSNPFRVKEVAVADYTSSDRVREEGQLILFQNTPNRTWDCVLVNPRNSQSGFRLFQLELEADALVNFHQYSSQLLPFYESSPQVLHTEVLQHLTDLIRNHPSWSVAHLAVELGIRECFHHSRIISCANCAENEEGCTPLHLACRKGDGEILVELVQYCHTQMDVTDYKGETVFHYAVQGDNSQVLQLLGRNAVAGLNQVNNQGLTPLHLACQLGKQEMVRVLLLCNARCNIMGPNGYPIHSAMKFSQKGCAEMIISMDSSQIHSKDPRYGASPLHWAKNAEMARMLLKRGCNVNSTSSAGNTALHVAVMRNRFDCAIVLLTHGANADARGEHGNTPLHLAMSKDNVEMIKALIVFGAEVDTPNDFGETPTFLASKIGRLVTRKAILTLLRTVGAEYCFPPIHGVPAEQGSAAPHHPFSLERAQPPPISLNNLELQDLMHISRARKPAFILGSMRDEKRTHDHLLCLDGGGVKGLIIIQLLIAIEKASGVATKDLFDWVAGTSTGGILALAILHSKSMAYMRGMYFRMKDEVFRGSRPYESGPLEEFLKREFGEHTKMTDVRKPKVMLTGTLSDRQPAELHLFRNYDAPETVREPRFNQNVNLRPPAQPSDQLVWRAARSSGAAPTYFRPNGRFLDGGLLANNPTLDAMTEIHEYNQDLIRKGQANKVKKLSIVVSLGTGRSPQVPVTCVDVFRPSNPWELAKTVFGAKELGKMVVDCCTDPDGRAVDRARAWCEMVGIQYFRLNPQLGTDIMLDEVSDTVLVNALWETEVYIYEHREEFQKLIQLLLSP
Briefly: In vitro GVIA iPLA2 inhibition, mixed micellar modified Dole assay. It is filed as biochemical. To be noted: mole fraction of inhibitor in total substrate interface required to inhibit the enzyme by 50%; mixed micelles. In a few lines:
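Human GVIA iPLA2 on Triton X-100 mixed micelles, either 400 μM Triton X-100/99 μM DPPC/1.5 μM 14C-DPPC in 200 mM HEPES pH 7.0, 1 mM ATP, 2 mM DTT, 0.1 mg/ml BSA, or 400 μM Triton/98.3 μM PAPC/1.7 μM 14C-PAPC in 100 mM HEPES pH 7.5, 2 mM ATP, 4 mM DTT. XI(50) obtained when screening inhibition exceeded 90%: 7 points (typically 0.005–0.091 mole fraction), linear or one-site hyperbola (BMAX = 100) fit.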
As to `CCCCCCCCCCCCCCC(=O)C(=O)N[C@@H](CCCC)COCC(=O)OCC` [Compound 13, (S)-Ethyl 2-(2-(2-oxohexadecanamido)hexyloxy)acetate], the “GVIA iPLA2 XI(50)” value was 0.017 mole fraction and 0.017 ± 0.002 mole fraction.

For the compound `CCCCCCCCCCCCCCC(=O)C(=O)N[C@@H](CCCC)C(=O)NCC(=O)OC(C)(C)C` [Compound 8a, (S)-tert-Butyl 2-(2-(2-oxohexadecanamido)hexanamido)acetate], the “GVIA iPLA2 XI(50)” value is 0.011 mole fraction and 0.011 ± 0.001 mole fraction.

Regarding `CCCCCCCCCCCCCCC(=O)C(=O)N[C@@H](CCCC)C(=O)NCC(=O)OC` [Compound 4a, (S)-Methyl 2-(2-(2-oxohexadecanamido)hexanamido)acetate], the “GVIA iPLA2 XI(50)” value was determined as 0.045 ± 0.018 mole fraction.

In the case of `CCCCCCCCCCCCCCC(=O)C(=O)N[C@H](C(=O)NCC(=O)OC(C)(C)C)C(C)C` [Compound 8b, (S)-tert-Butyl 2-(3-methyl-2-(2-oxohexadecanamido)butanamido)acetate], the “GVIA iPLA2 XI(50)” value was determined as 0.044 ± 0.025 mole fraction.

`CCCCCCCCCCCCCCC(=O)C(=O)N[C@@H](CCCC)C(=O)NCC(=O)OCC` [Compound 4c, (S)-Ethyl 2-(2-(2-oxohexadecanamido)hexanamido)acetate]: the “GVIA iPLA2 XI(50)” value was 0.020 mole fraction and 0.020 ± 0.002 mole fraction.
